Here are results for 6 compounds from ChEMBL document CHEMBL4433221, “Novel Sustainable-by-Design HDAC Inhibitors for the Treatment of Alzheimer's Disease” (ACS Med Chem Lett, 2019).

Each structure is given as a SMILES string. Calls of active or inactive are those of the source. No cut-off for these calls is given here.

The species named for one data set is Rattus norvegicus. Nature of the data set: Neuroprotective activity against low serum/K+ deprivation-induced toxicity in rat CGN cells assessed as increase in cell viability at 5 to 25 uM pre-treated for 6 hrs followed by 24 hrs co-treatment with serum/K+ starvation and measured after 24 hrs by MTT assay. The format is functional, cell-based. In short, it runs like this:
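Primary rat cerebellar granule neurons were pretreated for 6 h, then cotreated for 24 h under low-serum and K+ deprivation to induce death. Viability was compared with control and deprivation-only conditions, with tacrine as reference compound.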

Data set [1] is described as follows: Neurotoxicity against rat CGN cells assessed as cell viability at 25 uM incubated for 24 hrs by MTT assay. Format: toxicity, cell-based. Particulars: read-out: Activity. In short, it runs like this:
(§1)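 Primary rat cerebellar granule neuron cultures were exposed for 24 h to 5, 25 or 50 μM. Viability was measured by MTT and expressed as percentage of untreated controls, as mean ± SE of at least three experiments, each run in triplicate.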

The subject of data set [2] is N9. The data set is described as follows: Immunomodulatory activity in mouse N9 cells assessed as increase in LPS-induced MRC1 expression at 5 to 25 uM incubated for 24 hrs by Western blot analysis. The format is functional, cell-based. In short, it runs like this:
(§2)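 N9 mouse microglial cells stimulated with LPS (100 ng/mL) and treated at 5 and 25 μM. iNOS and MRC1 levels were read by Western blot with GAPDH as loading control. Densitometry is expressed as percentage of LPS-only cells, as mean ± SE of three independent experiments.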

Data set [3] in a line: Neurotoxicity against rat CGN cells assessed as cell viability at 50 uM incubated for 24 hrs by MTT assay. Format: toxicity, cell-based. The conditions noted are these: read-out: Activity. In short, it runs like this: as §1
In data set [4] the test system is N9. Nature of the data set: Immunomodulatory activity in mouse N9 cells assessed as reduction in LPS-induced iNOS expression at 5 to 25 uM incubated for 24 hrs by Western blot analysis. Format: functional, cell-based. In short, it runs like this:
as §2

A short description of data set [5]: Permeability of the compound at pH 7.4 PBS buffer at 100 uM measured upto 6 hrs by PAMPA-BBB assay.
The next data set concerns the target Histone deacetylase 1 (Homo sapiens, UniProt Q13547). The data set is described as follows: Inhibition of human recombinant HDAC1 at 10 uM using ZMAL (Z-(Ac)Lys-AMC fluorogenic substrate incubated for 90 mins by fluorescence method.
Data set [6] concerns the target T1, Protein deacetylase HDAC6 (Homo sapiens) (UniProt Q9UBN7).
T1 sequence (whole entry): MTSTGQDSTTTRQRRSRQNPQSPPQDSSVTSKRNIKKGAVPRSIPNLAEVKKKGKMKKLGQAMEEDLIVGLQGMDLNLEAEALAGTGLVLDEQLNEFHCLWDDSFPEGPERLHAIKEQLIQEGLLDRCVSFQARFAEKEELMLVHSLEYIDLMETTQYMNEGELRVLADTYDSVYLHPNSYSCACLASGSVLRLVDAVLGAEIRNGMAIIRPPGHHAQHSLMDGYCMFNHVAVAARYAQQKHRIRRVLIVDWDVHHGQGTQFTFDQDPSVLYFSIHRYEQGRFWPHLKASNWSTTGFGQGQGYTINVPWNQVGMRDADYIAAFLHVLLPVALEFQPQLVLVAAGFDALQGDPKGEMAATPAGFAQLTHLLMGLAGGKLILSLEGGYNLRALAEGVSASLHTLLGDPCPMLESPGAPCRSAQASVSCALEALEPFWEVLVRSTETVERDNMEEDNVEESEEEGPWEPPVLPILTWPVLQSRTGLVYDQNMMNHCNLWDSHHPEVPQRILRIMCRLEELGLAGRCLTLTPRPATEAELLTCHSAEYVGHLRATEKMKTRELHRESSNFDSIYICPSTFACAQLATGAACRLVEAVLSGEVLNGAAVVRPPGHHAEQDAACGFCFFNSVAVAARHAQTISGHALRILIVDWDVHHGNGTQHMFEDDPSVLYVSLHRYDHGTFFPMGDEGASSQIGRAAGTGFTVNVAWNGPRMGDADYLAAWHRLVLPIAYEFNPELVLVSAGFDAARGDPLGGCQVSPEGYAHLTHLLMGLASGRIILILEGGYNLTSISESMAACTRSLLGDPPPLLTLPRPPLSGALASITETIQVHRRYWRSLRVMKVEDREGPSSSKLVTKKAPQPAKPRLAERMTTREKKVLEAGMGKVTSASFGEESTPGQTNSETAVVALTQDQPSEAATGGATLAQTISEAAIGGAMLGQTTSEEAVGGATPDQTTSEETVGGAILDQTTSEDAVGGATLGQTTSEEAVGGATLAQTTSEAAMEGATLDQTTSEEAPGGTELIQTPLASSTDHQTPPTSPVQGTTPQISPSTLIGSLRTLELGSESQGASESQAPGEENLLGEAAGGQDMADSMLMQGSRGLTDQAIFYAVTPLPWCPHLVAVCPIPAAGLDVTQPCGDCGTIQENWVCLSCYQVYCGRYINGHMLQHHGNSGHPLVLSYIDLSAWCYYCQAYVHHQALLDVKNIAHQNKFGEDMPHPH
The data set is described as follows: Inhibition of human recombinant HDAC6 at 10 uM using ZMAL (Z-(Ac)Lys-AMC fluorogenic substrate incubated for 90 mins by fluorescence method.

Histone deacetylase 1, sequence (Q13547 whole entry): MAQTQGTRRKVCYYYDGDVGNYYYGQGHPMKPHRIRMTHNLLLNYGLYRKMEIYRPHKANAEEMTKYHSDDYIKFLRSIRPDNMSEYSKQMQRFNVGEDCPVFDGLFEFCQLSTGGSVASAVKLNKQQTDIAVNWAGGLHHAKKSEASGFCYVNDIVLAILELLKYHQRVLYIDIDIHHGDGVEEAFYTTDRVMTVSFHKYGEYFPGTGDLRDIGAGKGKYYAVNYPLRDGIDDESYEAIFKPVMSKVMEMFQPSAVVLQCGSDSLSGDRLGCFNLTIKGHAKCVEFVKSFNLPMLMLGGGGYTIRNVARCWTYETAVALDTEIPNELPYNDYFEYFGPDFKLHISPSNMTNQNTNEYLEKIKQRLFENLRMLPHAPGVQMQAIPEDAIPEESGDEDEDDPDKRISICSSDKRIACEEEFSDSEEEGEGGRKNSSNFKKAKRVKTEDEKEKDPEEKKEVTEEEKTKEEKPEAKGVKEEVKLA

For the compound `O=C(CCCCCCC(=O)Nc1ccccc1)NO` [VORINOSTAT], the result in the data set filed under Rattus norvegicus and in the data set on N9 [2] was inactive. Besides, in data set [1], the viability at 24 h, 25 µM turned out to be 70%. In data set [3], the viability at 24 h, 50 µM stood at 52%. For the same compound, the outcome with N9 [4] was Active. Regarding `Nc1c2c(nc3ccccc13)CCCC2` [TACRINE], the Papp at 6 h, 100 µM in data set [5] came out at 3.75 ×10⁻⁶ cm/s. In data set [5], `CO/N=C(\C(=O)N[C@@H]1C(=O)N2C(C(=O)O)=C(COC(N)=O)CS[C@H]12)c1ccco1` [CEFUROXIME] had a Papp at 6 h, 100 µM of 2.7 ×10⁻⁶ cm/s. As for `CN(C)CCCN1c2ccccc2Sc2ccc(Cl)cc21` [CHLORPROMAZINE], the apparent permeability (Papp) at 6 h, 100 µM in data set [5] turned out to be 5.1 ×10⁻⁶ cm/s.

Turning to `CCCCCCCCCCCCCCCc1cccc(O)c1`, the Papp at 6 h, 100 µM in data set [5] was 3.1 ×10⁻⁶ cm/s. `COc1cccc(CCCCCCCC(=O)O)c1`: the inhibition (on Histone deacetylase 1; in data set [6]) was below 15% each time.
